# Reference: PMC3729215 (Bioorganic & medicinal chemistry, 2011)
# Key:
# rTRPV1 [1] = molecular target: T1, rTRPV1 (Rattus norvegicus, UniProt O35433); test: [3H]RTX binding competition assay, rat TRPV1 expressed in CHO cells
# How it was run: (§1)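 Both binding and function were measured on rat TRPV1 heterologously expressed in CHO cells. Affinity came from competition with [3H]RTX. Antagonism came from a functional 45Ca2+ uptake assay. Values are mean ± SEM from 3 or more experiments.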
# rTRPV1 [2] = molecular target: T1, rTRPV1; format: cell-based; details: rTRPV1/CHO
# How it was run: as §1
# T1 sequence (O35433 whole entry): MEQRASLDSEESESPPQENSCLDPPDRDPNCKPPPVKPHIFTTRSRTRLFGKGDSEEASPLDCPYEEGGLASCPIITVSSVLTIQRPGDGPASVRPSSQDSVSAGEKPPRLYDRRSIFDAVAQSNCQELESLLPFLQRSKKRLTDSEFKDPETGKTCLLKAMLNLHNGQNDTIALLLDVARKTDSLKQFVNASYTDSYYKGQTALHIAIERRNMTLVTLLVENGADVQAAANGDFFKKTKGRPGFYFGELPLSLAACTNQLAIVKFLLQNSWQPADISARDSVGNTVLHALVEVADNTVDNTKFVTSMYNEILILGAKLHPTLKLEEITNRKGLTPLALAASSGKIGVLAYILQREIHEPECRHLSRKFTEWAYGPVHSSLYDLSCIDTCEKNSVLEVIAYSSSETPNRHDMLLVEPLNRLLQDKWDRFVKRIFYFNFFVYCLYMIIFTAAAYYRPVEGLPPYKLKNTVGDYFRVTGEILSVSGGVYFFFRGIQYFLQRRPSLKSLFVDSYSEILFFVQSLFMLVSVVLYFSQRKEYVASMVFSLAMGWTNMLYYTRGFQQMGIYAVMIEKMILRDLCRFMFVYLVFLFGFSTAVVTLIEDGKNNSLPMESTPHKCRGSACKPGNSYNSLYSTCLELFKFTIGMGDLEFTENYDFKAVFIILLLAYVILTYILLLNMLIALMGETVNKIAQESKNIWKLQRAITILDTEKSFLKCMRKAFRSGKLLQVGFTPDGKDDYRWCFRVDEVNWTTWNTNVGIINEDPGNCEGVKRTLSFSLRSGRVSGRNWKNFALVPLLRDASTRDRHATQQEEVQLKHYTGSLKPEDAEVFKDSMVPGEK
smiles,measurement,setting,value
"C[C@@H](C(=O)NCc1ccc(C(C)(C)C)cc1)c1ccc(NS(C)(=O)=O)c(F)c1 [54R, N-(4-tert-Butylbenzyl)-(2R)-2-[3-fluoro-4-(methylsulfonylamino)phenyl]propionamide]",fold weaker activity compared with 54S,"rTRPV1 [1]; rTRPV1, binding and antagonism together",30- to 40 fold
"CC(C(=O)NCc1ccc(C(C)(C)C)cc1)c1ccc(NS(C)(=O)=O)c(Br)c1 (stereo not shown) [compound 56, N-(4-tert-Butylbenzyl)-2-[3-bromo-4-(methylsulfonylamino)phenyl]propionamide]",fold reduction in potency as antagonist compared to 54,rTRPV1 [2],4 fold
"COc1cc(C(C)C(=O)NCc2ccc(C(C)(C)C)cc2)ccc1NS(C)(=O)=O (stereo not shown) [compound 71, N-(4-tert-Butylbenzyl)-2-[3-methoxy-4-(methylsulfonylamino)phenyl]propionamide]",fold reduced activity in binding affinity and antagonism,"rTRPV1 [1]; rTRPV1/CHO, binding and antagonism together, compared with 54",10 to 30 fold
"CC(C(=O)NCc1ccc(C(C)(C)C)cc1)c1ccc(NS(C)(=O)=O)c(I)c1 (stereo not shown) [compound 57, N-(4-tert-Butylbenzyl)-2-[3-iodo-4-(methylsulfonylamino)phenyl]propionamide]",fold reduction in potency as antagonist compared to 54,rTRPV1 [2],4 fold
"CC(C(=O)NCc1ccc(C(C)(C)C)cc1)c1ccc(NS(C)(=O)=O)c(Cl)c1 (stereo not shown) [compound 55, N-(4-tert-Butylbenzyl)-2-[3-chloro-4-(methylsulfonylamino)phenyl]propionamide]",fold reduction in potency as antagonist compared to 54,rTRPV1 [2],4 fold
"C[C@H](C(=O)NCc1ccc(C(C)(C)C)cc1)c1ccc(NS(C)(=O)=O)c(F)c1 [54S, N-(4-tert-Butylbenzyl)-(2S)-2-[3-fluoro-4-(methylsulfonylamino)phenyl]propionamide]",fold enhancement in receptor activity compared to 54,rTRPV1 [1]; binding and antagonism together,~2 fold
"CC(C(=O)NCc1ccc(C(C)(C)C)cc1)c1cc(F)c(NS(C)(=O)=O)c(F)c1 (stereo not shown) [compound 58, N-(4-tert-Butylbenzyl)-2-[3,5-difluoro-4-(methylsulfonylamino)phenyl]propionamide]",fold enhancement in binding affinity compared to 54,rTRPV1 [1]; rTRPV1/CHO,2 fold
